Reference: ChEMBL document CHEMBL2093137, “WHO-TDR NTD Screening”
In brackets after ≈: the same amount, converted by molar mass.

Experiments:
[1] = tested on: Schistosoma mansoni; assay: WHO-TDR: Schistosomiasis; assay type: functional; parameters: concentration or dose not given beside the values
Summary of the method: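 In this whole-organism assay, larval and/or adult worms of Schistosoma mansoni (Puerto Rican strain) were exposed to compounds from a diverse Life Chemicals library of 10,000 members. A reference drug served as positive control. Activity is stated as percent inhibition and IC50.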

[2] = tested on: Plasmodium falciparum K1; assay: WHO-TDR: Malaria; assay type: functional, organism-based, Homo sapiens; conditions: Erythrocyte
Summary of the method: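 A diverse library of 10,000 compounds from Life Chemicals, filtered for drug-likeness and reactive groups, was screened against the intra-erythrocytic Plasmodium falciparum K1 strain in human red blood cells. Previously published standard procedures were followed, with a reference drug as positive control. Antiplasmodial potency is given as IC50.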

[3] = WHO-TDR: Cytotoxicity; assay type: toxicity, cell-based; conditions: human, MRC5 cells
[4] = tested on: Trypanosoma cruzi; assay: WHO-TDR: Chagas disease; assay type: functional, organism-based, Homo sapiens; conditions: MRC5
Summary of the method: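 A diverse library of 10,000 compounds from Life Chemicals, filtered for drug-likeness and reactive groups, was screened against intracellular amastigotes of Trypanosoma cruzi Tulahuen CL2 beta-galactosidase strain. The parasites were grown in MRC-5SV2 human lung fibroblast host cells, and a reference drug served as positive control under previously published standard procedures. Antiparasitic potency is given as IC50.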

[5] = tested on: Leishmania infantum; assay: WHO-TDR: Leishmaniasis; assay type: functional, organism-based, Mus musculus; conditions: Macrophage
Summary of the method: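 A diverse library of 10,000 compounds from Life Chemicals, filtered for drug-likeness and reactive groups, was screened against whole organisms. The targets were intracellular amastigotes of Leishmania infantum MHOM/MA(BE)/67 growing in murine peritoneal macrophages. Previously published standard procedures were followed, with a reference drug as positive control. Antiparasitic potency is given as IC50.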

[6] = tested on: Onchocerca lienalis; assay: WHO-TDR: Onchocerciasis; assay type: functional; parameters: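 at 12.5 µM on microfilariae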
Summary of the method: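 Microfilariae of Onchocerca ochengi or Onchocerca lienalis, animal pathogens standing in for the human parasite, were exposed to compounds in a whole-organism screen. The compounds came from a 10,000-compound diverse Life Chemicals library filtered for drug-likeness and reactive groups. Results are expressed as percent inhibition and IC50.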

[7] = tested on: Trypanosoma brucei brucei; assay: WHO-TDR: Human African Trypanosomiasis (HAT); assay type: functional, organism-based; conditions: Squib-427
Summary of the method: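 A diverse library of 10,000 compounds from Life Chemicals, filtered for drug-likeness and reactive groups, was screened against bloodstream forms of Trypanosoma brucei Squib 427 strain in a whole-organism assay. Previously published standard procedures were followed, with reference drugs serving as positive controls. Antiparasitic potency is given as IC50.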

[8] = tested on: Brugia malayi; assay: WHO-TDR: Lymphatic Filariasis; assay type: functional; parameters: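 tested at 10 µM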
Summary of the method: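 In a whole-organism assay, Brugia malayi microfilariae were screened against a diverse Life Chemicals library that had been filtered for drug-likeness and reactive groups. That library comprised 10,000 compounds. Activity is expressed as percent inhibition and as IC50.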

Structure (SMILES): O=C(c1c(F)cccc1F)N(Cc1ccccn1)c1nc2ccccc2s1
- % Inhibition [1]: 0%
- IC50 [2]: 7.58 µg/mL (≈ 19.9 µM)
- IC50 [3]: 2.13 µg/mL (≈ 5.58 µM)
- IC50 [4]: 0.546 µg/mL (≈ 1.43 µM)
- IC50 [5]: 3.7 µg/mL (≈ 9.71 µM)
- % Inhibition [6]: 4.601%
- IC50 [7]: > 11.4 µg/mL
- % Inhibition [8]: 0%

Structure (SMILES): CCN(C1CCCCC1)S(=O)(=O)c1ccc(C(=O)Nc2nnc(-c3ccc(F)cc3)o2)cc1
- % Inhibition [1]: 0%
- IC50 [2]: > 14.2 µg/mL
- IC50 [3]: 0.577 µg/mL (≈ 1.22 µM)
- IC50 [4]: 0.459 µg/mL (≈ 0.971 µM)
- IC50 [5]: 4.59 µg/mL (≈ 9.71 µM)
- % Inhibition [6]: 46.7%
- IC50 [7]: 0.966 µg/mL (≈ 2.04 µM)
- % Inhibition [8]: 0%

Structure (SMILES): CCN(CC)CCSc1ccc(-c2ccc(Cl)cc2)nn1
- % Inhibition [1]: 0%
- IC50 [2]: 0.368 µg/mL (≈ 1.14 µM)
- IC50 [3]: > 9.66 µg/mL
- IC50 [4]: > 9.66 µg/mL
- IC50 [5]: > 9.66 µg/mL
- % Inhibition [6]: 0%
- IC50 [7]: > 9.66 µg/mL
- % Inhibition [8]: 0%

Structure (SMILES): O=C(Nc1nc(-c2ccccn2)cs1)C1CCN(S(=O)(=O)c2cccs2)CC1
- % Inhibition [1]: 0%
- IC50 [2]: > 13 µg/mL
- IC50 [3]: > 13 µg/mL
- IC50 [4]: 0.434 µg/mL (≈ 0.999 µM)
- IC50 [5]: > 13 µg/mL
- % Inhibition [6]: 9.31%
- IC50 [7]: > 13 µg/mL
- % Inhibition [8]: 0%

Structure (SMILES): CC(C)S(=O)(=O)c1ccc(C(=O)Nc2ccccc2-c2nc3ccccc3[nH]2)cc1
- % Inhibition [1]: 0%
- IC50 [2]: > 12.6 µg/mL
- IC50 [3]: > 12.6 µg/mL
- IC50 [4]: > 12.6 µg/mL
- IC50 [5]: 0.407 µg/mL (≈ 0.97 µM)
- % Inhibition [6]: 13.3%
- IC50 [7]: > 12.6 µg/mL
- % Inhibition [8]: 0%

Structure (SMILES): CS(=O)(=O)c1ccc(CC(=O)Nc2nc3c(s2)-c2cccc4cccc-3c24)cc1
- % Inhibition [1]: 0%
- IC50 [2]: 7.42 µg/mL (≈ 17.6 µM)
- IC50 [3]: 0.688 µg/mL (≈ 1.64 µM)
- IC50 [4]: 0.317 µg/mL (≈ 0.754 µM)
- IC50 [5]: 4.08 µg/mL (≈ 9.71 µM)
- % Inhibition [6]: 11.35%
- IC50 [7]: 4.29 µg/mL (≈ 10.2 µM)
- % Inhibition [8]: 0%

Structure (SMILES): Oc1ccc(Br)cc1/C=N/Nc1ncnc2[nH]cnc12
- % Inhibition [1]: 0%
- IC50 [2]: 3.68 µg/mL (≈ 11 µM)
- IC50 [3]: 0.364 µg/mL (≈ 1.09 µM)
- IC50 [4]: 0.193 µg/mL (≈ 0.579 µM)
- IC50 [5]: 3.24 µg/mL (≈ 9.71 µM)
- % Inhibition [6]: -1%
- IC50 [7]: 0.341 µg/mL (≈ 1.02 µM)
- % Inhibition [8]: 50%

Structure (SMILES): O=C(CCCSc1ccc(F)cc1)Nc1nc(-c2ccccn2)cs1
- % Inhibition [1]: 0%
- IC50 [2]: > 11.2 µg/mL
- IC50 [3]: 3.76 µg/mL (≈ 10.1 µM)
- IC50 [4]: 0.335 µg/mL (≈ 0.897 µM)
- IC50 [5]: > 11.2 µg/mL
- % Inhibition [6]: 39.33%
- IC50 [7]: 0.363 µg/mL (≈ 0.972 µM)
- % Inhibition [8]: 0%

Structure (SMILES): O=C(COc1ccc(Cl)cc1Cl)N(Cc1ccccn1)c1nc2ccccc2s1
- % Inhibition [1]: 0%
- IC50 [2]: > 13.3 µg/mL
- IC50 [3]: > 13.3 µg/mL
- IC50 [4]: 0.863 µg/mL (≈ 1.94 µM)
- IC50 [5]: 4.32 µg/mL (≈ 9.71 µM)
- % Inhibition [6]: 0%
- IC50 [7]: > 13.3 µg/mL
- % Inhibition [8]: 0%

Structure (SMILES): COC(=O)c1ccccc1N(C)C(=O)c1cc2cccnc2n(C)c1=O
- % Inhibition [1]: 0%
- IC50 [2]: > 10.5 µg/mL
- IC50 [3]: > 10.5 µg/mL
- IC50 [4]: > 10.5 µg/mL
- IC50 [5]: 0.341 µg/mL (≈ 0.971 µM)
- % Inhibition [6]: 0%
- IC50 [7]: > 10.5 µg/mL
- % Inhibition [8]: 0%

Structure (SMILES): CCN(C1CCCCC1)S(=O)(=O)c1ccc(C(=O)Nc2nc(-c3ccccn3)cs2)cc1
- % Inhibition [1]: 0%
- IC50 [2]: > 14.1 µg/mL
- IC50 [3]: 5.19 µg/mL (≈ 11 µM)
- IC50 [4]: 0.459 µg/mL (≈ 0.975 µM)
- IC50 [5]: 4.57 µg/mL (≈ 9.71 µM)
- % Inhibition [6]: 80%
- IC50 [7]: 11.7 µg/mL (≈ 24.8 µM)
- % Inhibition [8]: 0%

Structure (SMILES): CCc1ccccc1-n1c(C)cn2c3c(=O)n(CC(C)C)c(=O)n(C)c3nc12
- % Inhibition [1]: 0%
- IC50 [2]: 3.29 µg/mL (≈ 8.68 µM)
- IC50 [3]: > 11.4 µg/mL
- IC50 [4]: > 11.4 µg/mL
- IC50 [5]: > 11.4 µg/mL
- % Inhibition [6]: 20%
- IC50 [7]: 0.342 µg/mL (≈ 0.901 µM)
- % Inhibition [8]: 0%

Structure (SMILES): Cc1ccccc1Cn1cc(C(=O)Nc2cccc(Br)c2)ccc1=O
- % Inhibition [1]: 0%
- IC50 [2]: > 11.9 µg/mL
- IC50 [3]: 9.51 µg/mL (≈ 23.9 µM)
- IC50 [4]: 0.553 µg/mL (≈ 1.39 µM)
- IC50 [5]: > 11.9 µg/mL
- % Inhibition [6]: 26.7%
- IC50 [7]: 3.86 µg/mL (≈ 9.71 µM)
- % Inhibition [8]: 0%

Structure (SMILES): O=C(Nc1ccc2c(c1)OCCO2)c1oc2ccccc2c1NC(=O)C1c2ccccc2Oc2ccccc21
- % Inhibition [1]: 100%
- IC50 [2]: 5.04 µg/mL (≈ 9.72 µM)
- IC50 [3]: > 15.6 µg/mL
- IC50 [4]: > 15.6 µg/mL
- IC50 [5]: 5.04 µg/mL (≈ 9.71 µM)
- % Inhibition [6]: 0%
- IC50 [7]: > 15.6 µg/mL

Structure (SMILES): COc1ccc(Cl)cc1NC(=O)CSc1nnc(NC(=O)Cc2ccc(F)cc2)s1
- % Inhibition [1]: 100%
- IC50 [2]: > 8.44 µg/mL
- IC50 [3]: > 8.44 µg/mL
- IC50 [4]: > 8.44 µg/mL
- IC50 [5]: 2.73 µg/mL (≈ 5.85 µM)
- % Inhibition [6]: 0%
- IC50 [7]: > 8.44 µg/mL

Structure (SMILES): CN(C)CCCN(C(=O)Cc1ccccc1)c1nc2ccc(F)cc2s1
- % Inhibition [1]: 58.3%
- IC50 [2]: 0.609 µg/mL (≈ 1.64 µM)
- IC50 [3]: 3.81 µg/mL (≈ 10.3 µM)
- IC50 [4]: 4.16 µg/mL (≈ 11.2 µM)
- IC50 [5]: 3.96 µg/mL (≈ 10.7 µM)
- % Inhibition [6]: 0%
- IC50 [7]: 0.382 µg/mL (≈ 1.03 µM)
